What all share (assay type): functional
One assay concerns Bacillus subtilis. Kind of assay: Antimicrobial activity against Bacillus subtilis NCIM 2718 after 18 hrs by broth microdilution assay. Conditions: NCIM 2718, 18 h. A digest of the protocol:
(§1)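 MIC by broth microdilution in Mueller Hinton broth, final inoculum 5 × 10⁵ CFU/ml. Compounds dissolved in absolute ethanol (10 mg per 1 ml stock), then serially diluted into successive wells. Incubated with organism at 37 °C for 18 h with growth and sterility controls, ethanol blank, and uninoculated dilutions checked for precipitation. Then 0.01% resazurin added, read after 2 h further incubation.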

A further assay concerns Pseudomonas aeruginosa. Kind of assay: Antimicrobial activity against Pseudomonas aeruginosa NCIM 5029 after 18 hrs by broth microdilution assay. Conditions: NCIM 5029, 18 h. Put shortly:
as §1
Background: Dilution methods test growth across graded concentrations, often in twofold steps.

For a further assay, the system named is Staphylococcus aureus. Kind of assay: Antimicrobial activity against Staphylococcus aureus NCIM 5021 after 18 hrs by broth microdilution assay. Conditions: NCIM 5021, 18 h. A digest of the protocol:
as §1

Values after ≈ are worked out from the molar mass of the structure shown.

For orientation: MIC means the least concentration at which growth counts as inhibited. A low value points to a more susceptible organism. For `CN1C(=O)C[C@@]2(C1=O)[C@@H](c1ccccc1O)CN(C)[C@@]21C(=O)Nc2ccccc21`, the results for the MIC against Bacillus subtilis, in the assay with Pseudomonas aeruginosa and with Staphylococcus aureus were 639 µM (≈ 250 µg/mL), 80 µM (≈ 31.3 µg/mL) and 639 µM (≈ 250 µg/mL), respectively.
Regarding `CN1C(=O)C[C@@]2(C1=O)[C@@H](c1ccccc1O)CN(C)[C@@]21C(=O)N(C)c2ccccc21`, the MIC was found to be 617 µM (≈ 250 µg/mL) in the assay on Bacillus subtilis, 77 µM (≈ 31.2 µg/mL) in the assay on Pseudomonas aeruginosa and 617 µM (≈ 250 µg/mL) with Staphylococcus aureus.
On to `COc1ccc([C@H]2CN(C)[C@@]3(C(=O)Nc4ccccc43)[C@@]23CC(=O)N(C)C3=O)cc1`, for which the MIC stood at 617 µM (≈ 250 µg/mL) in the assay with Bacillus subtilis, 154 µM (≈ 62.4 µg/mL) against Pseudomonas aeruginosa and 617 µM (≈ 250 µg/mL) in the assay with Staphylococcus aureus.
Regarding `COc1ccc([C@H]2CN(C)[C@@]3(C(=O)N(C)c4ccccc43)[C@@]23CC(=O)N(C)C3=O)cc1`, the MIC in the assay on Bacillus subtilis came out at 596 µM (≈ 250 µg/mL); in the assay on Pseudomonas aeruginosa, 298 µM (≈ 125 µg/mL); in the assay with Staphylococcus aureus it was 298 µM (≈ 125 µg/mL).
For the compound `C#CCN1C(=O)[C@]2(c3ccccc31)N(C)C[C@H](c1ccccc1O)[C@]21CC(=O)N(C)C1=O`, the MIC came to 291 µM (≈ 125 µg/mL) in the assay on Bacillus subtilis, 146 µM (≈ 62.7 µg/mL) against Pseudomonas aeruginosa and 291 µM (≈ 125 µg/mL) in the assay with Staphylococcus aureus.
For the compound `COc1ccc([C@H]2CN(C)[C@@]3(C(=O)N(Cc4ccccc4)c4ccccc43)[C@@]23CC(=O)N(C)C3=O)cc1`, the figures for the minimum inhibitory concentration (MIC) in the assay on Bacillus subtilis, against Pseudomonas aeruginosa and against Staphylococcus aureus were 504 µM (≈ 250 µg/mL), 252 µM (≈ 125 µg/mL) and 252 µM (≈ 125 µg/mL), respectively.
For the compound `CN1C(=O)C[C@@]2(C1=O)[C@@H](c1ccc(Cl)cc1)CN(C)[C@@]21C(=O)Nc2ccccc21`, the minimum inhibitory concentration (MIC) against Bacillus subtilis amounted to 610 µM (≈ 250 µg/mL); in the assay with Pseudomonas aeruginosa, 152 µM (≈ 62.3 µg/mL); in the assay with Staphylococcus aureus it was 305 µM (≈ 125 µg/mL).
In the same order, the values of `CN1C(=O)C[C@@]2(C1=O)[C@@H](c1ccc(Cl)cc1)CN(C)[C@@]21C(=O)N(C)c2ccccc21` are 590 µM (≈ 250 µg/mL), 147 µM (≈ 62.3 µg/mL) and 295 µM (≈ 125 µg/mL).
As for `Cc1ccc([C@H]2CN(C)[C@@]3(C(=O)Nc4ccccc43)[C@@]23CC(=O)N(C)C3=O)cc1`, the MIC in the assay with Bacillus subtilis was 642 µM (≈ 250 µg/mL); with Pseudomonas aeruginosa it was 321 µM (≈ 125 µg/mL); in the assay with Staphylococcus aureus it was 321 µM (≈ 125 µg/mL).
Take `CC1(C)S[C@@H]2[C@H](NC(=O)[C@H](N)c3ccccc3)C(=O)N2[C@H]1C(=O)O` [AMPICILLIN]: the figures for the minimum inhibitory concentration (MIC) against Bacillus subtilis, against Pseudomonas aeruginosa and against Staphylococcus aureus were 168 µM (≈ 58.7 µg/mL), 168 µM (≈ 58.7 µg/mL) and 84 µM (≈ 29.4 µg/mL), respectively.
With `CN(C)[C@@H]1C(O)=C(C(N)=O)C(=O)[C@@]2(O)C(O)=C3C(=O)c4c(O)cccc4[C@@](C)(O)[C@H]3C[C@@H]12` [TETRACYCLINE], the MIC against Bacillus subtilis came out at 1 µM (≈ 0.444 µg/mL); with Pseudomonas aeruginosa it was 4 µM (≈ 1.78 µg/mL); against Staphylococcus aureus, 2 µM (≈ 0.889 µg/mL).

Source of the values: ChEMBL document CHEMBL1208687, “Synthesis, antibacterial activity evaluation and QSAR studies of novel dispiropyrrolidines” (2010).
